Experimental data published in ChEMBL document CHEMBL1124795, “Synthesis and cytotoxicity of deoxyadenosine analogues: isomer distribution in the sodium salt glycosylation of 2,6-disubstituted purines” (J Med Chem, 1990).
Calls of active or inactive are those of the source. The calls are words filed in the database; no cut-off is given here.

Columns and labels:
Raji [1] = test: (§1) In vitro toxicity which caused 50% decrease in [14C]- leucine incorporation by the Raji cells in culture.; assay type: functional; details: Homo sapiens, read-out: ID50 (the source's name)
How it was run: (§2)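 Cells seeded at 10⁴ per well and exposed to compounds for 3 days in RPMI 1640 with 10% fetal calf serum, glutamine and antibiotics, at 37 °C under 5% CO₂. [¹⁴C]-L-leucine (0.5 μCi/mL) was present for the final 24 h. Protein was precipitated with 0.2 N perchloric acid, collected on glass-fibre filters and scintillation-counted. ID50 (μM, 50% drop in incorporation) was read from triplicate dose-response curves.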

MOLT-4 [2] = test: (§3) In vitro toxicity which caused 50% decrease in [14C]- leucine incorporation by the MOLT-4 cells in culture.; assay type: functional; details: Homo sapiens, read-out: ID50 (the source's name); how it was run: as §2
K562 [3] = test: In vitro toxicity which caused 50% decrease in [14C]- leucine incorporation by the K-562 cells in culture.; assay type: functional; details: Homo sapiens, read-out: ID50 (the source's name); how it was run: as §2
PHA-Ly [4] = test: In vitro toxicity which caused 50% decrease in [14C]- leucine incorporation by the PHA-LY cells in culture.; assay type: functional; details: Homo sapiens, read-out: ID50 (the source's name); how it was run: as §2
B-95-8 cell line [5] = test: In vitro toxicity which caused 50% decrease in [14C]- leucine incorporation by the B-95-8 cells in culture.; assay type: functional, Callitrichidae; details: Saguinus oedipus, read-out: ID50 (the source's name); how it was run: as §2
U-937 [6] = test: (§4) In vitro toxicity which caused 50% decrease in [14C]- leucine incorporation by the U-937 cells in culture.; assay type: functional; details: Homo sapiens, read-out: ID50 (the source's name); how it was run: as §2
NALL-1 [7] = test: (§5) In vitro toxicity which caused 50% decrease in [14C]- leucine incorporation by the NALL-1 cells in culture.; assay type: functional; details: Homo sapiens, read-out: ID50 (the source's name); how it was run: as §2
HL-60 [8] = test: In vitro toxicity which caused 50% decrease in [14C]- leucine incorporation by the HL-60 cells in culture.; assay type: functional; details: Homo sapiens, read-out: ID50 (the source's name); how it was run: as §2
MOLT-4 [9] = test: In vitro toxicity which caused 50% decrease in [14C]- leucine incorporation by the MOLT-4 cells in culture at 40 uM; IN-Inactive; assay type: functional, cell-based; details: Homo sapiens; how it was run: as §2
B-95-8 cell line [10] = test: In vitro toxicity which caused 50% decrease in [14C]- leucine incorporation by the B-95-8 cells in culture at 40 uM; IN-Inactive; assay type: functional, cell-based; how it was run: as §2
HL-60 [11] = test: In vitro toxicity which caused 50% decrease in [14C]- leucine incorporation by the HL-60 cells in culture at 40 uM; IN-Inactive; assay type: functional, cell-based; details: Homo sapiens; how it was run: as §2
K562 [12] = test: In vitro toxicity which caused 50% decrease in [14C]- leucine incorporation by the K-562 cells in culture at 40 uM; IN-Inactive; assay type: functional, cell-based; details: Homo sapiens; how it was run: as §2
NALL-1 [13] = test: In vitro toxicity which caused 50% decrease in [14C]- leucine incorporation by the NALL-1 cells in culture at 40 uM; IN-Inactive; assay type: functional, cell-based; details: Homo sapiens; how it was run: as §2
U-937 [14] = test: In vitro toxicity which caused 50% decrease in [14C]- leucine incorporation by the U-937 cells in culture at 40 uM; IN-Inactive; assay type: functional, cell-based; details: Homo sapiens; how it was run: as §2
PHA-Ly [15] = test: In vitro toxicity which caused 50% decrease in [14C]- leucine incorporation by the PHA-LY cells in culture at 40 uM; IN-Inactive; assay type: functional, cell-based; details: Homo sapiens; how it was run: as §2
Raji [16] = test: In vitro toxicity which caused 50% decrease in [14C]- leucine incorporation by the Raji cells in culture at 40 uM; IN-Inactive; assay type: functional, cell-based; details: Homo sapiens; how it was run: as §2
NALL-1 [17] = test: as §5; assay type: cell-based; details: human, read-out: ID50 (the source's name); how it was run: as §2
Raji [18] = test: as §1; assay type: cell-based; details: human, read-out: ID50 (the source's name); how it was run: as §2
U-937 [19] = test: as §4; assay type: cell-based; details: human, read-out: ID50 (the source's name); how it was run: as §2
MOLT-4 [20] = test: as §3; assay type: cell-based; details: human, read-out: ID50 (the source's name); how it was run: as §2

SMILES	IC50 (Raji [1])	IC50 (MOLT-4 [2])	IC50 (K562 [3])	IC50 (PHA-Ly [4])	IC50 (B-95-8 cell line [5])	IC50 (U-937 [6])	IC50 (NALL-1 [7])	IC50 (HL-60 [8])	ID50 (MOLT-4 [9])	ID50 (B-95-8 cell line [10])	ID50 (HL-60 [11])	ID50 (K562 [12])	ID50 (NALL-1 [13])	ID50 (U-937 [14])	ID50 (PHA-Ly [15])	ID50 (Raji [16])	CC50 (NALL-1 [17])	CC50 (Raji [18])	CC50 (U-937 [19])	CC50 (MOLT-4 [20])
CN(C)c1nc(N)c2ncn([C@@H]3C[C@@H](O)[C@H](CO)O3)c2n1	125 µM	> 300 µM	> 300 µM	> 300 µM	182 µM	> 300 µM	> 300 µM	> 300 µM												
CNc1nc(SC)nc2c1ncn2[C@@H]1C[C@@H](O)[C@H](CO)O1	> 300 µM	> 300 µM	> 300 µM	81 µM	> 300 µM	> 300 µM	186 µM	> 300 µM												
CN(C)c1nc(N(C)C)c2ncn([C@@H]3C[C@@H](O)[C@H](CO)O3)c2n1									inactive	inactive	inactive	inactive	inactive	inactive	inactive	inactive				
CSc1nc(N)c2ncn([C@@H]3C[C@@H](O)[C@H](CO)O3)c2n1	107 µM	> 300 µM	> 300 µM	82 µM	> 300 µM	> 300 µM	96 µM	> 300 µM												
CNc1nc(Br)nc2c1ncn2[C@@H]1C[C@@H](O)[C@H](CO)O1	80 µM	177 µM	110 µM	30 µM	253 µM	140 µM	230 µM	143 µM												
CN(C)c1nc(Br)nc2c1ncn2[C@@H]1C[C@@H](O)[C@H](CO)O1	> 300 µM	> 300 µM	> 300 µM	88 µM	> 300 µM	164 µM	290 µM	> 300 µM												
CSc1nc(N(C)C)c2ncn([C@@H]3C[C@@H](O)[C@H](CO)O3)c2n1	233 µM	172 µM	> 300 µM	260 µM	116 µM	126 µM	188 µM	> 300 µM												
Nc1nc(Br)nc2c1ncn2[C@@H]1C[C@@H](O)[C@H](CO)O1			83 µM	1.6 µM	6 µM			41 µM									12 µM	0.7 µM	0.8 µM	3.2 µM
CSc1nc(SC)c2ncn([C@@H]3C[C@@H](O)[C@H](CO)O3)c2n1	170 µM	141 µM	> 300 µM	167 µM	225 µM	> 300 µM	173 µM	> 300 µM												
